Experimental findings from ChEMBL document CHEMBL1141660, “Synthesis and antimycobacterial evaluation of substituted pyrazinecarboxamides” (Eur J Med Chem, 2008) are described below.

In assay [1] the test system is Mycobacterium tuberculosis. Briefly: Antimicrobial activity against Mycobacterium tuberculosis H37Rv ATCC 27294 at 6.25 ug/mL by microplate alamar blue assay. Type of assay: functional. Background: Resazurin is reduced to fluorescent resorufin, in cell work by metabolically active cells.
The nature of assay [2]: Inhibition of photosynthetic electron transport in Spinacia oleracea chloroplasts assessed as photoreduction of 2,6-dicholorophenol-indophenol measured by decrease in oxygen evolution rate. Type of assay: functional. The essentials:
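Chloroplast suspension (chlorophyll 30 mg/L) in 0.02 mol/L phosphate buffer, pH 7.2, with 0.4 mol/L sucrose, 0.005 mol/L MgCl2 and 0.015 mol/L NaCl. Samples were lit by a halogen lamp (~100 W/m², 10 cm, 4-cm water filter) at 22 °C. Electron transport was followed as DCPIP photoreduction. IC50 is the molar concentration halving oxygen evolution versus the untreated control.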

The test system of assay [3] is Chlorella vulgaris. Briefly: Antialagal activity against Chlorella vulgaris Beji assessed as reduction in chlorophyll content after 7 days at 0.83 to 100 umol/L. Also on record: scale not given: the % may be the effect or the level left. The assay is classed as functional. The essentials:
(§1)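 Chlorella cultures with compound added from DMSO (final ≤0.25%), against controls carrying the same DMSO level. Chlorophyll content was read relative to the control. Results are given either as IC50 (concentration giving a 50% drop in chlorophyll) or as percent of control across the 0.83–100 concentration range, with S.D.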

In assay [4] the test system is Chlorella vulgaris. Briefly: Antialagal activity against Chlorella vulgaris Beji assessed as reduction in chlorophyll content after 7 days. Type of assay: functional, organism-based. The settings on record: 168 h. In short, it runs like this:
as §1

For assay [5], the system named is Mycobacterium tuberculosis. The assay can be described thus: Antimicrobial activity against Mycobacterium tuberculosis H37Rv ATCC 27294 by microplate alamar blue assay. The assay is classed as functional.
The next assay concerns Vero. The assay can be described thus: Cytotoxicity against african green monkey Vero cells after 72 hrs by MTT assay. The assay is classed as cell-based. To be noted: Chlorocebus sabaeus. The essentials:
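Secondary screen in VERO cells. Viability was read with the CellTiter 96 non-radioactive cell proliferation assay.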

Assay [6] in a line: Selectivity index, ratio of MIC Mycobacterium tuberculosis H37Rv ATCC 27294 to IC50 for african green monkey Vero cells. Type of assay: functional.
The test system of assay [7] is Trichophyton mentagrophytes. Briefly: Antifungal activity against Trichophyton mentagrophytes after 72 hrs. Type of assay: functional.
Assay [8] has as its system Trichophyton mentagrophytes. The assay can be described thus: Antifungal activity against Trichophyton mentagrophytes after 120 hrs. The assay is classed as functional.

In brackets after ≈: the same amount, converted by molar mass.

Consider `CC(C)(C)c1ncc(C(=O)Nc2cc(O)ccc2Cl)nc1Cl`, for which the inhibition (commonly the change of the read-out against control, counted positive when it falls) at 6.25 µg/mL in [1] amounted to 0%. In addition, the IC50 (in general, the concentration at which inhibition is half-maximal) in assay [2] is 625 µM. In the assay with Chlorella vulgaris [3], the Activity is reported as 98%.
In assay [1], `O=C(Nc1cc(O)ccc1Cl)c1cncc(Cl)n1` had an inhibition at 6.25 µg/mL of 15%. In addition, in assay [2], the IC50 stood at 624 µM. The Activity in the assay on Chlorella vulgaris [3] is 103%.
On the same counts, the results for `O=C(Nc1cc(O)ccc1Cl)c1cnccn1` are 0%, 722 µM and 97.1%.
Take `Cc1ccc(NC(=O)c2cncc(Cl)n2)cc1`: the inhibition at 6.25 µg/mL in [1] amounted to 71%. The results for the half-inhibitory concentration (IC50) (in assay [2]; in the assay on Chlorella vulgaris [4]) were 1520 µM and 37.4 µM, respectively.
Compound `CC(C)(C)c1ncc(C(=O)Nc2cccc(C(F)(F)F)c2)nc1Cl` returned an inhibition at 6.25 µg/mL in assay [1] of 95%. The MIC (as a rule, the lowest concentration that inhibits growth of the organism) in assay [5] was 3.13 µg/mL (≈ 8.75 µM). Also, the IC50 was 173 µM in assay [2] and greater than 10 µg/mL in the assay with Vero. In the assay on Chlorella vulgaris [3], the Activity turned out to be 90.1%. In addition, the Ratio in assay [6] was greater than 3.2.
In turn, `O=C(Nc1ccc(F)cc1)c1cncc(Cl)n1` returned an inhibition at 6.25 µg/mL in assay [1] of 44%. Besides, the figures for the IC50 (in [2]; with Chlorella vulgaris [4]) were 384 µM and 32.3 µM, respectively.
Turning to `Cc1ccc(NC(=O)c2cnc(C(C)(C)C)cn2)cc1`, the inhibition at 6.25 µg/mL in assay [1] worked out at 61%. Also, in [2], the IC50 was found to be 164 µM. Besides, the Activity in the assay with Chlorella vulgaris [3] is recorded as 91.8%.
Regarding `CC(C)(C)c1cnc(C(=O)Nc2ccc(F)cc2)cn1`, the inhibition at 6.25 µg/mL in assay [1] was 25%. Besides, the IC50 in assay [2] worked out at 524 µM. Also, in the assay on Chlorella vulgaris [3], the Activity is reported as 94.5%.
As to `O=C(Nc1cccc(C(F)(F)F)c1)c1cnccn1`, in [1], 6.25 µg/mL produced 99% inhibition. Further, in [5], it took 6.25 µg/mL (≈ 23.4 µM) to inhibit growth (MIC). Further, the IC50 was 130 µM in assay [2] and greater than 62.5 µg/mL in the assay with Vero. For the same compound, in the assay on Chlorella vulgaris [3], the Activity stood at 91.5%. For the same compound, in assay [6], the Ratio is listed as greater than 10.
With `CC(C)(C)c1ncc(C(=O)Nc2ccc(F)cc2)nc1Cl`, in assay [1], the inhibition at 6.25 µg/mL came to 15%. In addition, the half-inhibitory concentration (IC50) in assay [2] came out at 103 µM. Further, the Activity with Chlorella vulgaris [3] amounted to 101.6%.
As to `CC(C)(C)c1cnc(C(=O)Nc2cc(O)ccc2Cl)cn1`, in assay [1], testing at 6.25 µg/mL gave an inhibition of 0%. The Activity in the assay on Chlorella vulgaris [3] stood at 122%.
The compound `CC(C)(C)c1cnc(C(=O)Nc2ccccc2C(F)(F)F)cn1` showed an inhibition at 6.25 µg/mL in assay [1] of 7%. The IC50 in assay [2] amounted to 55 µM; in the assay on Chlorella vulgaris [4], 32.9 µM.
Turning to `CC(C)(C)c1ncc(C(=O)Nc2ccccc2C(F)(F)F)nc1Cl`, at 6.25 µg/mL the inhibition in [1] was 6%. Moreover, the IC50 in assay [2] came out at 205 µM. Further, in the assay with Chlorella vulgaris [3], the Activity was 94.4%.
With `O=C(Nc1ccccc1C(F)(F)F)c1cncc(Cl)n1`, the inhibition at 6.25 µg/mL in assay [1] was 26%. In addition, the IC50 in [2] worked out at 557 µM. For the same compound, in the assay on Chlorella vulgaris [3], the Activity is reported as 87.8%.
For `CC(C)(C)c1cnc(C(=O)Nc2cccc(C(F)(F)F)c2)cn1`, in [1], testing at 6.25 µg/mL gave an inhibition of 23%. In addition, the MIC in assay [7] and in assay [8] was 62.5 µM (≈ 20.2 µg/mL) each time. Moreover, the IC50 in assay [2] came out at 283 µM. For the same compound, the Activity in the assay with Chlorella vulgaris [3] is reported as 85.2%.
In assay [1], `O=C(Nc1cccc(C(F)(F)F)c1)c1cncc(Cl)n1` displayed an inhibition at 6.25 µg/mL of 77%. Besides, the half-inhibitory concentration (IC50) was found to be 229 µM in assay [2] and 12.1 µM in the assay on Chlorella vulgaris [4].
The like results for `Cc1ccc(NC(=O)c2cnccn2)cc1` were, in that order, 86%, 1480 µM and 70.9 µM.
On to `O=C(Nc1ccccc1C(F)(F)F)c1cnccn1`, for which, in assay [1], the inhibition at 6.25 µg/mL is 31%. The IC50 in assay [2] was 376 µM. Further, in the assay with Chlorella vulgaris [3], the Activity came out at 91.7%.
On to `CN(C)C(=O)Nc1ccc(Cl)c(Cl)c1` [DCMU], for which the results for the IC50 (in assay [2]; with Chlorella vulgaris [4]) were 1.9 µM and 7.3 µM, respectively.
In turn, `NC(=O)c1cnccn1` [PYRAZINAMIDE] came in with an MIC in [5] of 12.5 µg/mL (≈ 102 µM).
In assay [1], `O=C(Nc1ccc(F)cc1)c1cnccn1` came in with an inhibition at 6.25 µg/mL of 0%. Further, the IC50 in [2] is 480 µM. Further, in the assay with Chlorella vulgaris [3], the Activity is recorded as 89.9%.
As to `Cc1ccc(NC(=O)c2cnc(C(C)(C)C)c(Cl)n2)cc1`, the inhibition at 6.25 µg/mL in [1] was 0%. In addition, the IC50 in [2] worked out at 73 µM. The Activity in the assay with Chlorella vulgaris [3] was 92.9%.
